Results from ChEMBL document CHEMBL4049428, “Exploring Derivatives of Quinazoline Alkaloid l-Vasicine as Cap Groups in the Design and Biological Mechanistic Evaluation of Novel Antitumor Histone Deacetylase Inhibitors” (J Med Chem, 2017).
Calls of active or inactive are those of the source. The calls are words filed in the database; no cut-off is given here.

Tests used:
[1] = Inhibition of HDAC in human HeLa nuclear extract using Boc-Lys(Ac)-AMC as substrate measured after 30 mins by fluorometric analysis
Histone deacetylase 1 = Histone deacetylase 1 (Homo sapiens, UniProt Q13547); assay: Inhibition of HDAC 1 in human HeLa nuclear extract using HDAC substrate-3 measured after 60 mins by fluorometric analysis
Sequence of Histone deacetylase 1 (Q13547 whole entry): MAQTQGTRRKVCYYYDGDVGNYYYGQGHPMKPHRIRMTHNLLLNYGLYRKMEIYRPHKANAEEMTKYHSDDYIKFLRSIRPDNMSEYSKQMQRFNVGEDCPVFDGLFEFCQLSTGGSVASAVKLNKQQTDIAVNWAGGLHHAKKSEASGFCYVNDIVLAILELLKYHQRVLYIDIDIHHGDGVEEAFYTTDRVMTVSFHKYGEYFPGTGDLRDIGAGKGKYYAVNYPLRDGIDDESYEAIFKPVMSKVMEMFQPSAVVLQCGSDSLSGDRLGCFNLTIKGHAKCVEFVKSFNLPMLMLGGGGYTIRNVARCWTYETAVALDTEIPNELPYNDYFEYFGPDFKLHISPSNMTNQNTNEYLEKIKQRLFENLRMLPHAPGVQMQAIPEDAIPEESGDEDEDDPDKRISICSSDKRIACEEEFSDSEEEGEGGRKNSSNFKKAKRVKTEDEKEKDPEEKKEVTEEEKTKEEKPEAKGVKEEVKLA

Histone deacetylase 2 = Histone deacetylase 2 (Homo sapiens, UniProt Q92769); assay: Inhibition of HDAC 2 in human HeLa nuclear extract using HDAC substrate-3 measured after 60 mins by fluorometric analysis
Sequence of Histone deacetylase 2 (Q92769 whole entry): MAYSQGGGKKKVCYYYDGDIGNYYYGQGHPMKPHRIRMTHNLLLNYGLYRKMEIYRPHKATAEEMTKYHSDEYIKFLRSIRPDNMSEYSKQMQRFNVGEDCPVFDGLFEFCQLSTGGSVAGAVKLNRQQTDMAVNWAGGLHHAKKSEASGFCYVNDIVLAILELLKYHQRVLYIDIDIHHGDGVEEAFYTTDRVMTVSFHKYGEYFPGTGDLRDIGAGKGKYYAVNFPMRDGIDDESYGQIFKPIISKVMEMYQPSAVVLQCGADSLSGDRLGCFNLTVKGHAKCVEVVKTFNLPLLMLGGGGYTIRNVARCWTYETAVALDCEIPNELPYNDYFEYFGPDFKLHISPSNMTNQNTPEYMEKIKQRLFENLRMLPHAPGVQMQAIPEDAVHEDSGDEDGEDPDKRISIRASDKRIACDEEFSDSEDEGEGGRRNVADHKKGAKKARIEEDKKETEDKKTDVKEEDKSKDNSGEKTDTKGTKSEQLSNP

Histone deacetylase 3 = Histone deacetylase 3 (Homo sapiens, UniProt O15379); assay: Inhibition of HDAC 3 in human HeLa nuclear extract using HDAC substrate-3 measured after 60 mins by fluorometric analysis
Sequence of Histone deacetylase 3 (O15379 whole entry): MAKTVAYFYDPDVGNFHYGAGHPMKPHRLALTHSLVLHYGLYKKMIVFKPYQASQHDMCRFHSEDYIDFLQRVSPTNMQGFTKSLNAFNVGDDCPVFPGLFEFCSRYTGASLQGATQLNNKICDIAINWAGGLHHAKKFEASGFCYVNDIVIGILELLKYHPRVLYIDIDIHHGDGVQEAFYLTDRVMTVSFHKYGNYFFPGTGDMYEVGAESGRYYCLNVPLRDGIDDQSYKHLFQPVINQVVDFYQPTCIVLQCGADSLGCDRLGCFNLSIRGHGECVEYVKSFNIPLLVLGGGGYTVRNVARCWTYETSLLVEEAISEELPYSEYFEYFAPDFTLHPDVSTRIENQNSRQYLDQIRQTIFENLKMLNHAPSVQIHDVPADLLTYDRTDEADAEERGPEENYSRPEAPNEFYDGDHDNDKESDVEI

Histone deacetylase 9 = Histone deacetylase 9 (Homo sapiens, UniProt Q9UKV0); assay: Inhibition of HDAC 9 in human HeLa nuclear extract using fluorogenic HDAC class 2A substrate measured after 60 mins by fluorometric analysis
Sequence of Histone deacetylase 9 (Q9UKV0 whole entry): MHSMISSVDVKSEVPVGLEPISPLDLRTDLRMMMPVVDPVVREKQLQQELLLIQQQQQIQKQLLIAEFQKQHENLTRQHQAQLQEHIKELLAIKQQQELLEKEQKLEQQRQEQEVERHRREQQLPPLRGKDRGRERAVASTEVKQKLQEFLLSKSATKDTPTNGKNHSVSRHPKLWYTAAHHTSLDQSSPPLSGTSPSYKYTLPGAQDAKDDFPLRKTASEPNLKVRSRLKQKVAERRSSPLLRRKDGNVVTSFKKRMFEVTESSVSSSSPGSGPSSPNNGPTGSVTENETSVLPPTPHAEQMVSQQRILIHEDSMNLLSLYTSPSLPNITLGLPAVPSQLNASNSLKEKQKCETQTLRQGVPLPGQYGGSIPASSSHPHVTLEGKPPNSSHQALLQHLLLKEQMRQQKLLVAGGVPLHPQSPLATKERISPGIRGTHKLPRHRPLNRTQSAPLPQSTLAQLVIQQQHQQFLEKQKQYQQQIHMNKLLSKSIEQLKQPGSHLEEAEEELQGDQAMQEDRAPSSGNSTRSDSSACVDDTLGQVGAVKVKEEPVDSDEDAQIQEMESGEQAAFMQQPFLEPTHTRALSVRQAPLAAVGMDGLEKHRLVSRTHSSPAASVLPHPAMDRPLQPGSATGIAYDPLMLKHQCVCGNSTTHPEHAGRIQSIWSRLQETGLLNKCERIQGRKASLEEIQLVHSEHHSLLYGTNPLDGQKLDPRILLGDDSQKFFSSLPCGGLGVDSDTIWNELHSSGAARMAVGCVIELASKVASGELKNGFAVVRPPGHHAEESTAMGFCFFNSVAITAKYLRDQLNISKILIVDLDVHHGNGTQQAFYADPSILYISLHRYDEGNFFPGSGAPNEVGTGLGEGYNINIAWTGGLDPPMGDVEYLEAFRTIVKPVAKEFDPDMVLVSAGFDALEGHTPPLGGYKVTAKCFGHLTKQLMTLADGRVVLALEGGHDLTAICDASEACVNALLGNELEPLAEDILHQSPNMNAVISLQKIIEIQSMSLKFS

[2] = biological target: Polyamine deacetylase HDAC10 (Homo sapiens, UniProt Q969S8); assay: Inhibition of HDAC 10 in human HeLa nuclear extract measured after 60 mins by fluorometric analysis
Sequence of Polyamine deacetylase HDAC10 (Q969S8 whole entry): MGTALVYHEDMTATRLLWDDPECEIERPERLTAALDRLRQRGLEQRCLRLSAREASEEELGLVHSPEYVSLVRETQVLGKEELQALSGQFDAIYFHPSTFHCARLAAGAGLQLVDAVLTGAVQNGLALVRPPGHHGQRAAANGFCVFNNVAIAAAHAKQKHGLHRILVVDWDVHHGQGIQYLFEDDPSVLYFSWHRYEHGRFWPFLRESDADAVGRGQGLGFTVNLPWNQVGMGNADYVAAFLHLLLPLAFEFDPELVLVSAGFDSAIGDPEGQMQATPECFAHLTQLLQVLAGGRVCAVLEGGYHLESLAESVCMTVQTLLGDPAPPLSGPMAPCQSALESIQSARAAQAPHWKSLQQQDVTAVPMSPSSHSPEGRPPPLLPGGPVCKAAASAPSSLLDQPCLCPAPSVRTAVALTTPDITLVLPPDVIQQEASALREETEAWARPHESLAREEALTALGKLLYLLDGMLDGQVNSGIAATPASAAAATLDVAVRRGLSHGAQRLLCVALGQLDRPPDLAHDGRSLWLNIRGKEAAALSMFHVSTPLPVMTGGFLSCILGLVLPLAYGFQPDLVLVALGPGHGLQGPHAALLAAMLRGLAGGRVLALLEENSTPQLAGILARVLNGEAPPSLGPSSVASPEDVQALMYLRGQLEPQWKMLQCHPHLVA

HL-60 [3] = assay: Cytotoxicity against human HL60 cells assessed as growth inhibition at 10 uM after 48 hrs by MTT assay; assay type: functional; conditions: HL-60, 48 h, read-out: GI
In short: (§1)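 MTT assay, 48 h exposure; adherent lines seeded 12 h and suspension lines 4 h before compound. Media: RPMI-1640/10% FCS (THP-1, HL-60, Colo-205, Caco-2, A549), DMEM/10% FCS (A549, MIAPaCa-2, MCF-7). MTT 4 h, formazan dissolved in DMSO, absorbance 570 nm. Mean ± S.D of three experiments in triplicate; SAHA 5 µM reference.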

MOLT-4 [4] = assay: Cytotoxicity against human MOLT4 cells assessed as growth inhibition at 10 uM after 48 hrs by MTT assay; assay type: functional; conditions: MOLT-4, 48 h, read-out: GI
MIA PaCa-2 = assay: Cytotoxicity against human MIAPaCa2 cells assessed as growth inhibition after 48 hrs by MTT assay; assay type: functional, cell-based; conditions: MIA PaCa-2, 48 h; in short: as §1
PC-3 = assay: Cytotoxicity against human PC3 cells assessed as growth inhibition after 48 hrs by MTT assay; assay type: functional, cell-based; conditions: PC-3, 48 h
Homo sapiens [5] = species on record: Homo sapiens; assay: Inhibition of HDAC in human HL60 cells assessed as increase in acetylated H3K18 levels after 48 hrs by Western blot analysis; assay type: cell-based
In short: (§2)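 Cells seeded 2-4 h, treated 48 h with graded compound concentrations (SAHA control); histones acid-extracted (HEPES pH 9 buffer, 0.2 N HCl, 1 h on ice), Bradford-normalised, resolved on 18% SDS gels, blotted to PVDF, probed for acetyl-H3K18 and acetyl-H4K5 with H3 and β-actin loading controls; ECL detection.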

Homo sapiens [6] = species on record: Homo sapiens; assay: Inhibition of HDAC in human MOLT4 cells assessed as increase in acetylated H3K18 levels after 48 hrs by Western blot analysis; assay type: cell-based; in short: as §2
Homo sapiens [7] = species on record: Homo sapiens; assay: Inhibition of HDAC in human HL60 cells assessed as increase in acetylated H4K5 levels after 48 hrs by Western blot analysis; assay type: cell-based; in short: as §2
Homo sapiens [8] = species on record: Homo sapiens; assay: Inhibition of HDAC in human MOLT4 cells assessed as increase in acetylated H4K5 levels after 48 hrs by Western blot analysis; assay type: cell-based; in short: as §2
[9] = Cytotoxicity against human FR2 cells assessed as growth inhibition after 48 hrs by MTT assay; assay type: ADME, cell-based; conditions: FR2, 48 h
Mus musculus = assay: Toxicity in CDF1 mouse assessed as mortality at 50 mg/kg, ip administered for 9 consecutive days measured up to 18 days; assay type: organism-based; conditions: in vivo, 432 h
In short: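 P388 leukemia cells were harvested from 6–7-day-old ascites grown in the peritoneum of female DBA/2 mice. Female CDF1 mice (18–23 g) received 5×10^5 cells i.p. on day 0. Next day they were randomized into groups of 7 and dosed i.p. daily for 9 consecutive days; controls got 0.2 ml normal saline. Mortality was followed to day 18, with median survival time and %T/C calculated.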

HL-60 [10] = assay: Induction of mitochondrial membrane potential loss in human HL60 cells assessed as intact mitochondrial membrane potential at 5 uM measured after 48 hrs by Rh123 dye-based flow cytometric analysis (reference value: 91.3%); assay type: functional
In short: (§3)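 Cells seeded in 6-well plates 2-4 h, then 48 h with compound; Rh-123 1 µM added for the final half hour; cells centrifuged, washed twice in PBS, resuspended in PBS, and Ψm loss quantified by flow cytometry as percentage of cells.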

HL-60 [11] = assay: Induction of mitochondrial membrane potential loss in human HL60 cells assessed as intact mitochondrial membrane potential at 10 uM measured after 48 hrs by Rh123 dye-based flow cytometric analysis (reference value: 91.3%); assay type: functional; in short: as §3
MOLT-4 [12] = assay: Induction of mitochondrial membrane potential loss in human MOLT4 cells at 5 uM measured after 48 hrs by Rh123 dye-based flow cytometric analysis (reference value: 9.6%); assay type: functional; in short: as §3
MOLT-4 [13] = assay: Induction of mitochondrial membrane potential loss in human MOLT4 cells at 10 uM measured after 48 hrs by Rh123 dye-based flow cytometric analysis (reference value: 90.4%); assay type: functional; in short: as §3
HL-60 [14] = assay: Induction of reactive oxygen species in human HL60 cells at 0.125 uM measured after 48 hrs by H2DCFDA dye-based flow cytometric analysis (reference value: 0.4%); assay type: functional
HL-60 [15] = assay: Induction of reactive oxygen species in human HL60 cells at 1 uM measured after 48 hrs by H2DCFDA dye-based flow cytometric analysis (reference value: 0.4%); assay type: functional
MOLT-4 [16] = assay: Induction of reactive oxygen species in human MOLT4 cells at 0.125 uM measured after 48 hrs by H2DCFDA dye-based flow cytometric analysis (reference value: 1.1%); assay type: functional
MOLT-4 [17] = assay: Induction of reactive oxygen species in human MOLT4 cells at 1 uM measured after 48 hrs by H2DCFDA dye-based flow cytometric analysis (reference value: 1.1%); assay type: functional
MOLT-4 [18] = assay: Induction of reactive oxygen species in human MOLT4 cells at 5 uM measured after 48 hrs by H2DCFDA dye-based flow cytometric analysis (reference value: 1.1%); assay type: functional
MOLT-4 [19] = assay: Induction of autophagy in human MOLT4 cells assessed as acidic vacuole formation in cytoplasm at 10 uM after 48 hrs by acridine orange dye-based fluorescent microscopic analysis; assay type: functional, cell-based
In short: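 Cells treated 48 h with a range of compound concentrations, SAHA 1.0 µM as positive control; acridine orange 1 µg/ml added 15 min before end at 37°C; cells washed in PBS and acidic vacuoles viewed by fluorescence microscopy.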

HL-60 [20] = assay: Induction of autophagy in human HL60 cells assessed as intracellular LC-3B distribution at 10 uM after 48 hrs by DAPI dye-based immunofluorescent microscopic analysis; assay type: functional, cell-based
In short: (§4)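 After 48 h treatment (SAHA 1.0 µM control), cells put on poly-lysine coverslips, fixed 15 min in 4% paraformaldehyde, permeabilised with 0.1% Triton X-100, blocked in 10% BSA; anti-LC-3B 1:100 for 1 h, Alexa Fluor 488 secondary 1:500 for 1 h, DAPI 1 µg/ml counterstain; imaged with 60X oil objective.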

MOLT-4 [21] = assay: Induction of autophagy in human MOLT4 cells assessed as intracellular LC-3B distribution at 10 uM after 48 hrs by DAPI dye-based immunofluorescent microscopic analysis; assay type: functional, cell-based; in short: as §4

SMILES: O=C(CCCCCCC(=O)Nc1ccccc1CN1CC[C@H](O)C1)NO
- IC50 [1]: 370 nM
- IC50 (Histone deacetylase 1): 415 nM
- IC50 (Histone deacetylase 2): 268 nM
- IC50 (Histone deacetylase 3): 368 nM
- IC50 (Histone deacetylase 9): > 10000 nM
- IC50 [2]: > 10000 nM
- inhibition of growth at 10 µM (HL-60 [3]): 95%
- inhibition of growth at 10 µM (MOLT-4 [4]): 91%
- IC50 (MIA PaCa-2): 1000 nM
- IC50 (PC-3): 19000 nM
- inhibition (Homo sapiens [5]): Dose-dependent effect
- inhibition (Homo sapiens [6]): Dose-dependent effect
- inhibition (Homo sapiens [7]): Dose-dependent effect
- inhibition (Homo sapiens [8]): Dose-dependent effect
- IC50 [9]: 23000 nM
- Activity (Mus musculus): Non-Toxic
- Activity (HL-60 [10]): 82.6%
- Activity (HL-60 [11]): 54.7%
- Activity (MOLT-4 [12]): 57.5%
- Activity (MOLT-4 [13]): 32.5%
- Activity (HL-60 [14]): 1%
- Activity (HL-60 [15]): 0.6%
- Activity (MOLT-4 [16]): 1.3%
- Activity (MOLT-4 [17]): 1.1%
- Activity (MOLT-4 [18]): 1.9%
- Activity (MOLT-4 [19]): Active
- Activity (HL-60 [20]): Active
- Activity (MOLT-4 [21]): Active
